Activity calls are given as the source filed them. No cut-off for these calls is given here.
Assays:
[1] = Cytotoxicity against human WHCO1 cells after 48 hrs by MTT assay; conditions: WHCO1, 48 h
[2] = Ratio of cisplatin IC50 to compound IC50 for human WHCO1 cells after 48 hrs by MTT assay
[3] = system: NIH3T3; experiment: Cytotoxicity against mouse NIH/3T3 cells after 96 hrs by MTT assay; format: cell-based; conditions: for IC50: Mus musculus, NIH3T3, 96 h; for Activity: mouse, nih3t3, 96 h
Outline: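 NIH3T3 fibroblasts kept in DMEM with 10% heat-inactivated FCS plus penicillin/streptomycin/amphotericin at 37 °C, 9% CO2. Seeded at 1000 cells/well overnight, then exposed to 0, 10, 100, 1 000 and 10 000 nM or vehicle (0.02% v/v) for 96 h.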

[4] = system: WHCO1; experiment: Induction of apoptosis in human WHCO1 cells assessed as PARP cleavage at 20 uM after 6 to 48 hrs by MTT assay; format: functional, cell-based; conditions: in the assay text read “by Western blot analysis” for “by MTT assay”
Outline: (§1)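 Western blot of WHCO1 cells given varying concentrations for 6, 24 and 48 h, protein extracted at each time point. PARP cleavage to […] 85 kDa fragments taken as the apoptosis marker; c-Jun levels probed on the same blots.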

[5] = system: WHCO1; experiment: Induction of apoptosis in human WHCO1 cells assessed as PARP cleavage at 5 to 10 uM after 6 to 48 hrs by MTT assay; format: functional, cell-based; conditions: in the assay text read “by Western blot analysis” for “by MTT assay”
Outline: as §1

[6] = system: WHCO1; experiment: Induction of apoptosis in human WHCO1 cells assessed as increase in c-jun level after 6 to 24 hrs by MTT assay; format: functional, cell-based; conditions: in the assay text read “by Western blot analysis” for “by MTT assay”
Outline: as §1

[7] = Ratio of cisplatin IC50 to compound IC50 for human WHCO1 cells after 24 hrs by MTT assay; format: functional
[8] = Cytotoxicity against human WHCO1 cells after 24 hrs by MTT assay; format: functional, cell-based; conditions: WHCO1, 24 h

Row | Compound | IC50 [1] [µM] | Ratio IC50 [2] | also measured
1 | CC(C)=CCC1=CC(=O)c2ccccc2C1=O [DEOXYLAPACHOL] | 15 |  | 
2 | O=C(C1=CC(=O)c2ccccc2C1=O)c1cccc(Cl)c1 | 94.8 |  | 
3 | O=C(C1=CC(=O)c2ccccc2C1=O)c1ccoc1 | 96.9 |  | 
4 | O=C(C1=CC(=O)c2ccccc2C1=O)c1ccc(F)cc1 | 74.9 |  | 
5 | O=C1C=C(C(O)CCc2ccccc2)C(=O)c2ccccc21 (stereo not given) | 4.8 | 2 | 
6 | O=C1C=C(C(O)c2ccc(F)cc2)C(=O)c2ccccc21 (stereo not given) | 5.1 | 2 | IC50 [3]: 11.7 µM
7 | O=C1C=C(c2ccccc2)C(=O)c2ccccc21 | 11.7 | 2 | 
8 | C=CC(O)C1=CC(=O)c2ccccc2C1=O (stereo not given) | 4.3 |  | 
9 | CC1(C)CCC2=C(O1)c1ccccc1C(=O)C2=O [LAPACHONE] | 1.6 | 10 | 
10 | CC(C)=CCC1=C(O)C(=O)c2ccccc2C1=O [LAPACHOL] | 24.1 |  | 
11 | O=C1C=C([C@@H](O)c2ccccc2)C(=O)c2ccccc21 | 3.8 |  | Activity [4]: Active; Activity [5]: inactive; Activity [6]: Dose-dependent effect
12 | O=C(C1=CC(=O)c2ccccc2C1=O)c1cccc(F)c1 | 94.8 |  | 
13 | CC(C)=CC(O)C1=CC(=O)c2ccccc2C1=O (stereo not given) | 5.2 |  | 
14 | O=C1C=C(C(O)c2ccc3ccccc3c2)C(=O)c2ccccc21 (stereo not given) |  |  | Ratio IC50 [7]: 2; IC50 [8]: 2.4 µM
15 | CC1(C)OC2=C(CC1O)C(=O)C(=O)c1ccccc12 (stereo not given) | 6.5 | 2 | 
16 | O=C1C=C([C@H](O)c2ccccc2)C(=O)c2ccccc21 | 4.3 |  | Activity [4]: Active; Activity [5]: inactive; Activity [6]: Dose-dependent effect

Row | Compound | IC50 [1] [µM] | Ratio IC50 [2] | also measured
17 | O=C1C=C(C(O)c2ccccc2)C(=O)c2ccccc21 (racemic) | 3.9 | 11 | Activity [4]: Active; Activity [3]: Non-toxic; Activity [5]: inactive; Activity [6]: Dose-dependent effect
18 | O=C1C=C(Cc2ccccc2)C(=O)c2ccccc21 | 21.6 |  | 
19 | O=C(CCc1ccccc1)C1=CC(=O)c2ccccc2C1=O | 83.7 |  | 
20 | O=C1C=C(C(O)c2cccc(F)c2)C(=O)c2ccccc21 (stereo not given) | 5.5 | 2 | IC50 [3]: 82 µM
21 | Cc1cc(Cl)ccc1C(=O)C1=CC(=O)c2ccccc2C1=O | 50.4 |  | 
22 | CC1(C)CC2=C(O1)c1ccccc1C(=O)C2=O [NOR-BETA-LAPACHONE] | 2.4 | 7 | 
23 | O=C1C=C(C(O)c2cccc(Cl)c2)C(=O)c2ccccc21 (stereo not given) | 7.3 | 2 | Activity [3]: Non-toxic
24 | Cc1cc(Cl)ccc1C(O)C1=CC(=O)c2ccccc2C1=O (stereo not given) | 3.4 | 2 | IC50 [3]: 7.4 µM
25 | O=C(C1=CC(=O)c2ccccc2C1=O)c1ccccc1 | 63.4 |  | 
26 | O=C1C=C(C(O)c2ccoc2)C(=O)c2ccccc21 (stereo not given) | 10.9 | 2 | 
27 | CC(O)C1=CC(=O)c2ccccc2C1=O (stereo not given) | 6.4 |  | 
28 | O=C(C1=CC(=O)c2ccccc2C1=O)c1ccc(Cl)cc1 | 72.9 |  | 
29 | CC1(C)OC2=C(CC1Br)C(=O)C(=O)c1ccccc12 (stereo not given) | 1.8 | 9 | 
30 | O=C1C=C(C(O)c2ccc(Cl)cc2)C(=O)c2ccccc21 (stereo not given) | 3 | 2 | Activity [3]: Non-toxic
31 | CC1(C)CCC2=C(O1)C(=O)c1ccccc1C2=O [ALPHA-LAPACHONE] | 28.7 |  | 
